BindingDB's records for doi:10.1016/j.bmc.2015.06.007 (Taipei Medical University, 2015)
pIC50: −log10 of the molar value.

What follows are molecules tested against T1, Tumor necrosis factor ligand superfamily member 11 (Mus musculus, UniProt O35235) (assay: Inhibition of recombinant mouse RANKL-induced TRAP activity in mouse RAW264.7 cells using 4-nitrophenyl phosphate as TRAP substrate preincubated for 4 days followed by substrate addition measured after 15 mins by ELISA reader analysis).
T1 sequence (O35235 whole entry): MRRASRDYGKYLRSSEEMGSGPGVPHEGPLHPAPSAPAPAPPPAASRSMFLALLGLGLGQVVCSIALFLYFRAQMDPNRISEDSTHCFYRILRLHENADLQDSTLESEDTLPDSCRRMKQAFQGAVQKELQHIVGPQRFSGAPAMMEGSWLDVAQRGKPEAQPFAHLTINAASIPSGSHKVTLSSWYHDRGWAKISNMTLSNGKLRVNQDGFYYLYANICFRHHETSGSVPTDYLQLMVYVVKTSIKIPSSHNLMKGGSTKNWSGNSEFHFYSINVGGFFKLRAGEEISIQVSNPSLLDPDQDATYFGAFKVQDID
Method in brief: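 RAW264.7 cells (2 × 10⁴ per well) were cultured 4 days in α-MEM with 10% FBS, 2 mM L-glutamine and murine RANKL 100 ng/mL, with or without compound. Cells were lysed in 0.1% Triton X-100/50 mM Tris-HCl pH 7.2 on ice. They were incubated with 2 mg/mL 4-nitrophenyl phosphate in 0.09 M citrate for 15 min at 37 °C, stopped with 0.1 N NaOH, and read at 405 nm. Protein was measured by BCA.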

SMILES | pIC50
O=c1oc2ccccc2c(=O)n1-c1ccc(Cl)cc1F | 4.97
C#Cc1cccc(-n2c(=O)oc3ccc(-c4ccc(F)cc4F)cc3c2=O)c1 | 5.43
O=c1oc2ccc(-c3ccc(F)cc3F)cc2c(=O)n1-c1cc(F)ccc1F | 5.37
O=c1oc2ccc(-c3ccc(F)cc3F)cc2c(=O)n1-c1cccc(C(F)(F)F)c1 | 5.37
